Laboratory results published in PMC11967334 (RSC Advances, 2025).

Columns and labels:
HepG-2 cells [1] = assay: Flow cytometric annexin V/PI analysis of apoptosis; assay type: cell-based, human; conditions: HepG-2, 72 h, mean ± SEM
VEGF [2] = assay: VEGF gene expression by quantitative real-time PCR; assay type: cell-based, human; conditions: MCF-7, compared to untreated cells, mean ± SEM
Wi-38 cells = assay: MTT cytotoxicity on normal human fibroblasts; assay type: cell-based
Procedure, shortened: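 Normal human lung fibroblasts (Wi-38) were exposed to free s-triazine dendrimers and their conjugates, and viability was read by MTT assay. Safety was expressed as EC100 in μM, the concentration giving 100% growth of normal cells, as mean ± SEM of three measurements. Groups were compared by one-way ANOVA with Tukey's test at p < 0.05.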

HepG-2 cells [3] = assay: MTT cytotoxicity on hepatocellular carcinoma cells; assay type: cell-based, human
Procedure, shortened: (§1)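 Test compounds (free s-triazine dendrimers and their quercetin, lactobionic acid and PEG conjugates) were screened by MTT assay against MCF-7 breast and HepG-2 hepatocellular carcinoma cells. IC50 values are reported in μM as mean ± SEM of three measurements. Differences were tested by one-way ANOVA with Tukey's test, with p < 0.05 taken as significant. SI was tabulated against Wi-38 values.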

MCF-7 cells [4] = assay: MTT cytotoxicity on breast cancer cells; assay type: cell-based, human
Procedure, shortened: as §1

VEGF [5] = assay: VEGF gene expression by quantitative real-time PCR; assay type: cell-based, human; conditions: HepG-2, compared to untreated cells, mean ± SEM
MCF-7 cells [6] = assay: Flow cytometric annexin V/PI analysis of apoptosis; assay type: cell-based, human; conditions: MCF-7, 72 h, mean ± SEM
MMP-9 = MMP-9 (Homo sapiens, UniProt P14780); assay: In vitro MMP-9 inhibition, colorimetric kit; assay type: biochemical
MMP-9, sequence (P14780 94-707): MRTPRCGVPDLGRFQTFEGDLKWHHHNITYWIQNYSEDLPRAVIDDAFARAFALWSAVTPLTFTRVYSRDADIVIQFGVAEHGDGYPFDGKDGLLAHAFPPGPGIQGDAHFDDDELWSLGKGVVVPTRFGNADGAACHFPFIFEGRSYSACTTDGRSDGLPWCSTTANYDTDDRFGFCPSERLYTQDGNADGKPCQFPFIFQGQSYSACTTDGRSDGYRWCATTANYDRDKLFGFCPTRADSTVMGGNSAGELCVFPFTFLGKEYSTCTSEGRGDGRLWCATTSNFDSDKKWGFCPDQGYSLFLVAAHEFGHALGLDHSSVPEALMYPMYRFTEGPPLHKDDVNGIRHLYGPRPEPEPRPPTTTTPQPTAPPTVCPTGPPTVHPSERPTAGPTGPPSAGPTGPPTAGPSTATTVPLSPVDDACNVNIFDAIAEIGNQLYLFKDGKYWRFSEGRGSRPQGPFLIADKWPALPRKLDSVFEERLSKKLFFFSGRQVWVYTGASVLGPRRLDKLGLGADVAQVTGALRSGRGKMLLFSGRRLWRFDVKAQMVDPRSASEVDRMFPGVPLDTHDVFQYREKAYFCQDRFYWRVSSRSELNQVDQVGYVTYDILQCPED

MMP-2 = MMP-2 (Homo sapiens, UniProt P08253); assay: In vitro MMP-2 inhibition, colorimetric kit; assay type: biochemical; conditions: read-out: MMP-2 IC50
MMP-2, sequence (P08253 110-446 limits assumed): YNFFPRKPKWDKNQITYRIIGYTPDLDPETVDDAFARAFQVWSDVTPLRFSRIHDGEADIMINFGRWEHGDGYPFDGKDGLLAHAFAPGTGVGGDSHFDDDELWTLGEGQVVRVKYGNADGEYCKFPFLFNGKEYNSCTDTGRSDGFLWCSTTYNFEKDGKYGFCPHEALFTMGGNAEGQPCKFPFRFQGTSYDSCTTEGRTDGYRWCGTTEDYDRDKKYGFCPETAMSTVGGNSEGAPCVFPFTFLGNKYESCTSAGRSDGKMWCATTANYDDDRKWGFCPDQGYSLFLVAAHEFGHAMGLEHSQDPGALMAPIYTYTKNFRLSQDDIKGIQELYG

[7] = selectivity index versus normal Wi-38 cells

MMP-2/MMP-9 selectivity (MMP-9; SI = IC50 (MMP-2)/IC50 (MMP-9), text: folds) | IC50 (MMP-9; read-out: MMP-9 IC50) [nM] | IC50 (MMP-2) [nM] | SMILES | Total % of the apoptotic population (HepG-2 cells [1]) [%] | VEGF relative fold change (VEGF [2]) | IC50 (Wi-38 cells; Homo sapiens, WI-38, read-out: Wi-38 IC50) [µM] | EC100 (Wi-38 cells; effective safe concentration at 100% cell viability, Wi-38, 72 h, mean ± SEM) [µM] | IC50 (HepG-2 cells [3]; Homo sapiens, HepG2, 72 h, read-out: HepG-2 IC50) [µM] | HepG-2 SI (HepG-2 cells [3]; [7]) | IC50 (MCF-7 cells [4]; Homo sapiens, MCF7, 72 h, read-out: MCF-7 IC50) [µM] | MCF-7 SI (MCF-7 cells [4]; [7]) | selectivity index (SI) (MCF-7 cells [4]; stated for MCF-7 and HepG-2 together, versus Wi-38) | VEGF relative fold change (VEGF [5]) | Total % of the apoptotic population (MCF-7 cells [6]) [%]
– | – | – | O=c1c(O)c(-c2ccc(O)c(O)c2)oc2cc(O)cc(O)c12 [Qur, quercetin] | 24.20 ± 0.895 | 0.683 ± 0.029 | 294 ± 12.6 | 70.57 ± 0.950 | 34.32 ± 0.128 | 8.573 | 35.3 ± 0.475 | 8.339 | ~8.5 | 0.708 ± 0.012 | 47.00 ± 1.83
1.08 | 277 | 299 | COc1ccc(S(=O)(=O)N(CC(=O)NO)CC(C)C)cc1 [NNGH, N-isobutyl-N-(4-methoxyphenylsulfonyl)glycyl hydroxamic acid] | – | – | – | – | – | – | – | – | – | – | –
